From ChEMBL document CHEMBL2380298, “Synthesis and antimicrobial activity of novel amphiphilic aromatic amino alcohols” (2013)

Assays:
Format in all cases: functional
Staphylococcus aureus [1] = test: Antimicrobial activity against methicillin-resistant Staphylococcus aureus clinical isolate 178 by broth dilution method
Staphylococcus aureus [2] = test: Antimicrobial activity against methicillin-resistant Staphylococcus aureus clinical isolate 257 by broth dilution method
Staphylococcus aureus [3] = test: Antimicrobial activity against methicillin-resistant Staphylococcus aureus clinical isolate 227 by broth dilution method
Staphylococcus aureus [4] = test: Bactericidal activity against methicillin-resistant Staphylococcus aureus clinical isolate 237 after 24 hrs; details: isolate 237, 24 h
Procedure, shortened: (§1)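 Bactericidal concentration: 0.1 ml from wells at the MIC dilution and the dilutions on either side was streaked onto tryptic soy agar and incubated 24 h. It was taken as the lowest drug concentration giving no growth (100% killing).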

Nakaseomyces glabratus = test: Antimicrobial activity against Candida glabrata ATCC 18804 by broth dilution method
Candida albicans = test: Antimicrobial activity against Candida albicans ATCC 22019 by broth dilution method
Staphylococcus aureus [5] = test: Antimicrobial activity against methicillin-resistant Staphylococcus aureus clinical isolate 176 by broth dilution method
Staphylococcus aureus [6] = test: Antimicrobial activity against methicillin-resistant Staphylococcus aureus clinical isolate 215 by broth dilution method
Staphylococcus aureus [7] = test: Antimicrobial activity against methicillin-resistant Staphylococcus aureus clinical isolate 238 by broth dilution method
Staphylococcus aureus [8] = test: Bactericidal activity against methicillin-resistant Staphylococcus aureus clinical isolate 176 after 24 hrs; details: isolate 176, 24 h; procedure, shortened: as §1
Staphylococcus aureus [9] = test: Antimicrobial activity against methicillin-resistant Staphylococcus aureus clinical isolate 264 by broth dilution method
Staphylococcus aureus [10] = test: Bactericidal activity against methicillin-resistant Staphylococcus aureus clinical isolate 257 after 24 hrs; details: isolate 257, 24 h; procedure, shortened: as §1
Staphylococcus aureus [11] = test: Antimicrobial activity against methicillin-resistant Staphylococcus aureus clinical isolate 218 by broth dilution method
Staphylococcus aureus [12] = test: Bactericidal activity against methicillin-resistant Staphylococcus aureus clinical isolate 225 after 24 hrs; details: isolate 225, 24 h; procedure, shortened: as §1
Staphylococcus aureus [13] = test: Antimicrobial activity against methicillin-resistant Staphylococcus aureus clinical isolate 207 by broth dilution method
Staphylococcus aureus [14] = test: Antimicrobial activity against methicillin-resistant Staphylococcus aureus clinical isolate 225 by broth dilution method
Staphylococcus aureus [15] = test: Bactericidal activity against methicillin-resistant Staphylococcus aureus clinical isolate 260 after 24 hrs; details: isolate 260, 24 h; procedure, shortened: as §1
Staphylococcus aureus [16] = test: Antimicrobial activity against methicillin-resistant Staphylococcus aureus clinical isolate by broth dilution method
Staphylococcus aureus [17] = test: Bactericidal activity against methicillin-resistant Staphylococcus aureus clinical isolate 212 after 24 hrs; details: isolate 212, 24 h; procedure, shortened: as §1
Staphylococcus aureus [18] = test: Antimicrobial activity against methicillin-resistant Staphylococcus aureus clinical isolate 237 by broth dilution method
Candida parapsilosis = test: Antimicrobial activity against Candida parapsilosis ATCC 90030 by broth dilution method; details: Lodderomyces parapsilosis
Staphylococcus aureus [19] = test: Bactericidal activity against Staphylococcus aureus ATCC 29213 after 24 hrs; details: ATCC 29213, 24 h; procedure, shortened: as §1
Staphylococcus aureus [20] = test: Bactericidal activity against methicillin-resistant Staphylococcus aureus clinical isolate 178 after 24 hrs; details: isolate 178, 24 h; procedure, shortened: as §1
Escherichia coli [21] = test: Antimicrobial activity against Escherichia coli ATCC 11229 by broth dilution method
Staphylococcus aureus [22] = test: Bactericidal activity against methicillin-resistant Staphylococcus aureus clinical isolate 227 after 24 hrs; details: isolate 227, 24 h; procedure, shortened: as §1
Staphylococcus aureus [23] = test: Antimicrobial activity against methicillin-resistant Staphylococcus aureus clinical isolate 260 by broth dilution method
Staphylococcus aureus [24] = test: Bactericidal activity against methicillin-resistant Staphylococcus aureus clinical isolate 231 after 24 hrs; details: isolate 231, 24 h; procedure, shortened: as §1
Staphylococcus aureus [25] = test: Antimicrobial activity against methicillin-resistant Staphylococcus aureus clinical isolate 259 by broth dilution method
Staphylococcus aureus [26] = test: Antimicrobial activity against Staphylococcus aureus ATCC 29213 by broth dilution method; details: Staphylococcus aureus, ATCC 29213
Staphylococcus aureus [27] = test: Antimicrobial activity against methicillin-resistant Staphylococcus aureus clinical isolate 235 by broth dilution method
Staphylococcus aureus [28] = test: Bactericidal activity against methicillin-resistant Staphylococcus aureus clinical isolate 264 after 24 hrs; details: isolate 264, 24 h; procedure, shortened: as §1
Staphylococcus aureus [29] = test: Antimicrobial activity against methicillin-resistant Staphylococcus aureus clinical isolate 232 by broth dilution method
Staphylococcus aureus [30] = test: Bactericidal activity against methicillin-resistant Staphylococcus aureus clinical isolate 215 after 24 hrs; details: isolate 215, 24 h; procedure, shortened: as §1
Escherichia coli [31] = test: Bactericidal activity against Escherichia coli ATCC 11229 after 24 hrs; details: ATCC 11229, 24 h
Procedure, shortened: (§2)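 MBC: after MIC determination, 0.1 ml from the MIC well and from two dilutions either side streaked on tryptic soy agar, incubated 24 h; MBC taken as lowest concentration giving no growth (100% kill).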

Candida tropicalis = test: Antimicrobial activity against Candida tropicalis ATCC 750 by broth dilution method
[32] = test system: Staphylococcus epidermidis; test: Antimicrobial activity against Staphylococcus epidermidis ATCC 12228 by broth dilution method
Staphylococcus aureus [33] = test: Bactericidal activity against methicillin-resistant Staphylococcus aureus clinical isolate 236 after 24 hrs; details: isolate 236, 24 h; procedure, shortened: as §1
Staphylococcus aureus [34] = test: Antimicrobial activity against methicillin-resistant Staphylococcus aureus clinical isolate 195 by broth dilution method
[35] = test system: Staphylococcus epidermidis; test: Bactericidal activity against Staphylococcus epidermidis ATCC 12228 after 24 hrs; details: ATCC 12228, 24 h; procedure, shortened: as §2
Staphylococcus aureus [36] = test: Antimicrobial activity against methicillin-resistant Staphylococcus aureus clinical isolate 255 by broth dilution method
Staphylococcus aureus [37] = test: Antimicrobial activity against methicillin-resistant Staphylococcus aureus clinical isolate 205 by broth dilution method
Staphylococcus aureus [38] = test: Antimicrobial activity against methicillin-resistant Staphylococcus aureus clinical isolate 236 by broth dilution method
Staphylococcus aureus [39] = test: Antimicrobial activity against methicillin-resistant Staphylococcus aureus clinical isolate 212 by broth dilution method
Staphylococcus aureus [40] = test: Bactericidal activity against methicillin-resistant Staphylococcus aureus clinical isolate 235 after 24 hrs; details: isolate 235, 24 h; procedure, shortened: as §1
Staphylococcus aureus [41] = test: Bactericidal activity against methicillin-resistant Staphylococcus aureus clinical isolate 195 after 24 hrs; details: isolate 195, 24 h; procedure, shortened: as §1
Staphylococcus aureus [42] = test: Bactericidal activity against methicillin-resistant Staphylococcus aureus clinical isolate 259 after 24 hrs; details: isolate 259, 24 h; procedure, shortened: as §1
Staphylococcus aureus [43] = test: Bactericidal activity against methicillin-resistant Staphylococcus aureus clinical isolate 255 after 24 hrs; details: isolate 255, 24 h; procedure, shortened: as §1
Staphylococcus aureus [44] = test: Bactericidal activity against methicillin-resistant Staphylococcus aureus clinical isolate 238 after 24 hrs; details: isolate 238, 24 h; procedure, shortened: as §1
Staphylococcus aureus [45] = test: Bactericidal activity against methicillin-resistant Staphylococcus aureus clinical isolate 207 after 24 hrs; details: isolate 207, 24 h; procedure, shortened: as §1
Pseudomonas aeruginosa = test: Antimicrobial activity against Pseudomonas aeruginosa ATCC 27853 by broth dilution method
Staphylococcus aureus [46] = test: Antimicrobial activity against methicillin-resistant Staphylococcus aureus clinical isolate 231 by broth dilution method
Staphylococcus aureus [47] = test: Bactericidal activity against methicillin-resistant Staphylococcus aureus clinical isolate 232 after 24 hrs; details: isolate 232, 24 h; procedure, shortened: as §1

CCCCCCCCCOc1ccc(CNC(CO)(CO)CO)cc1.Cl
4 µg/mL: MIC (Nakaseomyces glabratus) | MIC (Candida albicans)
4.529: -logMIC (Staphylococcus aureus [16])
32 µg/mL: MBC (Staphylococcus aureus [4]) | MIC (Staphylococcus aureus [7]) | MBC (Staphylococcus aureus [8]) | MBC (Staphylococcus aureus [15]) | MIC (Candida parapsilosis) | MBC (Staphylococcus aureus [20]) | MBC (Staphylococcus aureus [24]) | MBC (Staphylococcus aureus [28]) | MBC (Staphylococcus aureus [30]) | MBC (Escherichia coli [31]) | MIC (Staphylococcus aureus [39]) | MBC (Staphylococcus aureus [40]) | MBC (Staphylococcus aureus [41]) | MBC (Staphylococcus aureus [42]) | MBC (Staphylococcus aureus [43]) | MBC (Staphylococcus aureus [44]) | MBC (Staphylococcus aureus [47])
8 µg/mL: MIC (Staphylococcus aureus [2]) | MIC (Staphylococcus aureus [5]) | MIC (Staphylococcus aureus [9]) | MIC (Staphylococcus aureus [11]) | MIC (Staphylococcus aureus [14]) | MIC50 (Staphylococcus aureus [16]; Staphylococcus aureus) | MIC (Staphylococcus aureus [25]) | MIC (Staphylococcus aureus [26]) | MIC (Staphylococcus aureus [27]) | MIC ([32]; Staphylococcus epidermidis, ATCC 12228) | MIC (Staphylococcus aureus [34]) | MIC (Staphylococcus aureus [37]) | MIC (Staphylococcus aureus [38]) | MIC (Staphylococcus aureus [46])
16 µg/mL: MIC (Staphylococcus aureus [1]) | MIC (Staphylococcus aureus [3]) | MIC (Staphylococcus aureus [6]) | MBC (Staphylococcus aureus [12]) | MIC (Staphylococcus aureus [13]) | MIC90 (Staphylococcus aureus [16]; Staphylococcus aureus) | MIC (Staphylococcus aureus [18]) | MBC (Staphylococcus aureus [19]) | MIC (Escherichia coli [21]; Escherichia coli, ATCC 11229) | MIC (Staphylococcus aureus [23]) | MIC (Staphylococcus aureus [29]) | MBC (Staphylococcus aureus [33]) | MBC [35] | MIC (Staphylococcus aureus [36])
> 256 µg/mL: MIC (Pseudomonas aeruginosa)
4.38: -logMIC (Escherichia coli [21])
4.68: -logMIC [32]
64 µg/mL: MBC (Staphylococcus aureus [10]) | MBC (Staphylococcus aureus [17]) | MBC (Staphylococcus aureus [22]) | MIC (Candida tropicalis) | MBC (Staphylococcus aureus [45])
